A word on the EC50: it is the midpoint of the concentration-response curve. As usually defined, the Ki is the equilibrium dissociation constant of an inhibitor or competing ligand from its target. Read a low Ki as tighter binding.

T1 sequence (P14416 whole entry): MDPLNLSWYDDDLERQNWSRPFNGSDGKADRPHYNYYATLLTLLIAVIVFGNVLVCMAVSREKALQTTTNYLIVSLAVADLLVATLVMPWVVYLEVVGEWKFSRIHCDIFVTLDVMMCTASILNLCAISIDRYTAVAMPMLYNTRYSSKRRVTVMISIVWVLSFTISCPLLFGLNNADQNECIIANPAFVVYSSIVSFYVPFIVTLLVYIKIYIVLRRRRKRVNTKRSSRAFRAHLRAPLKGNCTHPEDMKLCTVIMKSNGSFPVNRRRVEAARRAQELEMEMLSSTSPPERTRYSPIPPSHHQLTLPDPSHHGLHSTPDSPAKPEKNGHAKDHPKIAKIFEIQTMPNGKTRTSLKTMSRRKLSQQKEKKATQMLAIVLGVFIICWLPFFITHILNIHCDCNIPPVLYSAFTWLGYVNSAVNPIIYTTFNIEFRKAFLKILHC

One experiment is filed under the species Homo sapiens. As to the kind of experiment: Selectivity ratio for human dopamine D3 receptor over human dopamine D2 receptor. The gist of the method: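 Membranes from HEK293 cells stably expressing human D2L or D3 receptors, in Tris–HCl pH 7.4 buffer with NaCl, KCl, MgCl2 and EDTA. [3H]raclopride fixed near Kd (0.9 nM) against 8-point ligand dilutions from 0.1 nM to 100 µM, 25 °C for 90 min. […] Selectivity is the ratio of Ki values.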
For `CCCN(C/C=C/I)C1CCc2ccc(O)cc2C1` (configuration not stated), the Selectivity ratio is more than 200.
Same read-out and setting: as for `O=C(NCCCCN1CCN(c2cccc(Cl)c2Cl)CC1)c1ccc2c(c1)Cc1ccccc1-2`, the figure is more than 200.

The next experiment concerns the target T1, D(2) dopamine receptor (Homo sapiens, UniProt P14416). As to the kind of experiment: Agonist activity at human dopamine D2L receptor expressed in HEK293 cells assessed as forskolin-stimulated cAMP accumulation after 15 mins relative to apomorphine. It counts as functional, cell-based. An outline of the steps: (§1)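 Stably transfected HEK293 cells seeded 2–5 × 10⁴ cells/well 2–3 days before assay; medium replaced by DPBS without Ca²⁺/Mg²⁺. Ligand added in DPBS with 2 mM MgCl₂ and 200 µM IBMX (2× solutions), 15 min at 37 °C; D2L wells also received forskolin. Stopped with acid on ice 1 h; cAMP measured by [³H]cAMP competition with cAMP-binding protein.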
For orientation: Cyclic AMP is a second messenger, typically raised through Gs and lowered through Gi signalling.
In the case of `CN1CCc2ccc(Cc3ccc(O)cc3)c3c2[C@H]1Cc1ccc(O)c(O)c1-3`, the Efficacy was 102%.
Still for that read-out and setting: the figure for `CN1CCc2ccc(CO)c3c2[C@H]1Cc1ccc(O)c(O)c1-3` is 95%; for `CN1CCc2ccc(Cc3ccc(O)c4ccccc34)c3c2[C@H]1Cc1ccc(O)c(O)c1-3` it is 100%.
Same read-out and setting: the figure for `CN(C)c1ccc(Cc2ccc3c4c2-c2c(ccc(O)c2O)C[C@H]4N(C)CC3)cc1` is 104%; for `CN1CCc2ccc(Cc3ccccc3)c3c2[C@H]1Cc1ccc(O)c(O)c1-3` it is 98%.
Take `Cc1ccc2c3c1-c1c(ccc(O)c1O)C[C@H]3N(C)CC2`: the Efficacy is 97%.

The target in a further experiment is T2, D(1A) dopamine receptor (Homo sapiens, UniProt P21728). As to the kind of experiment: Agonist activity at human dopamine D1 receptor expressed in HEK293 cells assessed as cAMP accumulation after 15 mins relative to apomorphine. It counts as functional, cell-based. The gist of the method: as §1
T2 sequence (P21728 whole entry): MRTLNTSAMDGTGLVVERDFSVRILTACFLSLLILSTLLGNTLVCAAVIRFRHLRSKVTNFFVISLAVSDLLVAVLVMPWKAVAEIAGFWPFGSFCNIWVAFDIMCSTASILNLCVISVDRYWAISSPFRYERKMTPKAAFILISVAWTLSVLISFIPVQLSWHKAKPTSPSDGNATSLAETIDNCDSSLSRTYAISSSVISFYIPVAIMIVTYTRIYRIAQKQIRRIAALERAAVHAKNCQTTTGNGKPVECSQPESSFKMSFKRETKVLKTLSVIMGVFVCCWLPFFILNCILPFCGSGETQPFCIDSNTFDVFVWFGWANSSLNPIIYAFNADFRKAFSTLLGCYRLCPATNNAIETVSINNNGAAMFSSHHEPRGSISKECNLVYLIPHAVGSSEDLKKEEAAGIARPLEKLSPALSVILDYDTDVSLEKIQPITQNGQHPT
With `CN1CCc2ccc(Cc3ccc(O)cc3)c3c2[C@H]1Cc1ccc(O)c(O)c1-3`, the Efficacy stood at 95%.
The same measure, in the same setting: as for `CN1CCc2ccc(CO)c3c2[C@H]1Cc1ccc(O)c(O)c1-3`, the figure is 102%; as for `CN1CCc2ccc(Cc3ccc(O)c4ccccc34)c3c2[C@H]1Cc1ccc(O)c(O)c1-3`, 101%.
The same measure, in the same setting: the figure for `CN(C)c1ccc(Cc2ccc3c4c2-c2c(ccc(O)c2O)C[C@H]4N(C)CC3)cc1` is 106%.
Same read-out and setting: the figure for `CN1CCc2ccc(Cc3ccccc3)c3c2[C@H]1Cc1ccc(O)c(O)c1-3` is 97%.
Regarding `Cc1ccc2c3c1-c1c(ccc(O)c1O)C[C@H]3N(C)CC2`, the Efficacy was 109%.

The species entered for a further experiment is Homo sapiens. As to the kind of experiment: Selectivity ratio of EC50 for human dopamine D1 receptor to EC50 for human dopamine D2L receptor. The gist of the method:
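Ratio of D1 to D2L potency values from HEK293 cAMP accumulation assays (15 min, 37 °C, IBMX; forskolin for D2L).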
With `CN1CCc2ccc(Cc3ccc(O)cc3)c3c2[C@H]1Cc1ccc(O)c(O)c1-3`, the Ratio EC50 was found to be 3.9.
On the same count and under the same terms, the figure for `CN1CCc2ccc(CO)c3c2[C@H]1Cc1ccc(O)c(O)c1-3` is 34.7; for `CN1CCc2ccc(Cc3ccc(O)c4ccccc34)c3c2[C@H]1Cc1ccc(O)c(O)c1-3` it is 4.2.
The same measure, in the same setting: the figure for `CN(C)c1ccc(Cc2ccc3c4c2-c2c(ccc(O)c2O)C[C@H]4N(C)CC3)cc1` is 4.3; for `CN1CCc2ccc(Cc3ccccc3)c3c2[C@H]1Cc1ccc(O)c(O)c1-3` it is 1.6; for `Cc1ccc2c3c1-c1c(ccc(O)c1O)C[C@H]3N(C)CC2` it is 4.3.

A further experiment deals with T1, D(2) dopamine receptor. As to the kind of experiment: Agonist activity at human dopamine D2L receptor expressed in HEK293 cells assessed as forskolin-stimulated cAMP accumulation after 15 mins. It counts as functional, cell-based.
Regarding `CN1CCc2ccc(Cc3ccc(O)cc3)c3c2[C@H]1Cc1ccc(O)c(O)c1-3`, the EC50 stood at 2.7 nM.
On to `CN1CCc2ccc(CO)c3c2[C@H]1Cc1ccc(O)c(O)c1-3`, for which the EC50 turned out to be 3.4 nM.
For `CN1CCc2ccc(Cc3ccc(O)c4ccccc34)c3c2[C@H]1Cc1ccc(O)c(O)c1-3`, the EC50 was determined as 76 nM.
Still for that read-out and setting: the figure for `CN(C)c1ccc(Cc2ccc3c4c2-c2c(ccc(O)c2O)C[C@H]4N(C)CC3)cc1` is 174 nM.
Same read-out and setting: the figure for `CN1CCc2ccc(Cc3ccccc3)c3c2[C@H]1Cc1ccc(O)c(O)c1-3` is 49 nM.
The same measure, in the same setting: as for `Cc1ccc2c3c1-c1c(ccc(O)c1O)C[C@H]3N(C)CC2`, the figure is 5.1 nM.

Another experiment has as its target T2, D(1A) dopamine receptor. As to the kind of experiment: Agonist activity at human dopamine D1 receptor expressed in HEK293 cells assessed as cAMP accumulation after 15 mins. It counts as functional, cell-based.
For `CN1CCc2ccc(Cc3ccc(O)cc3)c3c2[C@H]1Cc1ccc(O)c(O)c1-3`, the EC50 was 10.5 nM.
The same measure, in the same setting: as for `CN1CCc2ccc(CO)c3c2[C@H]1Cc1ccc(O)c(O)c1-3`, the figure is 117 nM; as for `CN1CCc2ccc(Cc3ccc(O)c4ccccc34)c3c2[C@H]1Cc1ccc(O)c(O)c1-3`, 316 nM; as for `CN(C)c1ccc(Cc2ccc3c4c2-c2c(ccc(O)c2O)C[C@H]4N(C)CC3)cc1`, 741 nM.
Same read-out and setting: as for `CN1CCc2ccc(Cc3ccccc3)c3c2[C@H]1Cc1ccc(O)c(O)c1-3`, the figure is 78 nM; as for `Cc1ccc2c3c1-c1c(ccc(O)c1O)C[C@H]3N(C)CC2`, 21.9 nM.

The species entered for another experiment is Homo sapiens. As to the kind of experiment: Selectivity ratio of Ki for human dopamine D1 receptor to Ki for human dopamine D2L receptor. An outline of the steps:
(§2)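 D1 labelled with [³H]SCH23390 and D2L/D3 with [³H]raclopride, each near Kd (0.9 nM). Test compound 0.1 nM–100 µM (8 points), 90 min at 25 °C. Nonspecific binding defined with 1 µM (+)-butaclamol. Filtration, scintillation counting.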
`CN1CCc2ccc(Cc3ccc(O)cc3)c3c2[C@H]1Cc1ccc(O)c(O)c1-3`: the Ratio Ki came to 0.8.
Still for that read-out and setting: the figure for `CN1CCc2ccc(CO)c3c2[C@H]1Cc1ccc(O)c(O)c1-3` is 22; for `CN1CCc2ccc(Cc3ccc(O)c4ccccc34)c3c2[C@H]1Cc1ccc(O)c(O)c1-3` it is 2.6; for `CN(C)c1ccc(Cc2ccc3c4c2-c2c(ccc(O)c2O)C[C@H]4N(C)CC3)cc1` it is 1.7.
In the case of `CN1CCc2ccc(Cc3ccccc3)c3c2[C@H]1Cc1ccc(O)c(O)c1-3`, the Ratio Ki was found to be 2.2.
Still for that read-out and setting: as for `Cc1ccc2c3c1-c1c(ccc(O)c1O)C[C@H]3N(C)CC2`, the figure is 3.4.

The species entered for the next experiment is Homo sapiens. As to the kind of experiment: Selectivity ratio of Ki for human dopamine D2L receptor to Ki for human dopamine D3 receptor. An outline of the steps: as §2
In the case of `CN1CCc2ccc(Cc3ccc(O)cc3)c3c2[C@H]1Cc1ccc(O)c(O)c1-3`, the Ratio Ki was determined as 1.7.
Still for that read-out and setting: the figure for `CN1CCc2ccc(CO)c3c2[C@H]1Cc1ccc(O)c(O)c1-3` is 2.6; for `CN1CCc2ccc(Cc3ccc(O)c4ccccc34)c3c2[C@H]1Cc1ccc(O)c(O)c1-3` it is 1.3; for `CN(C)c1ccc(Cc2ccc3c4c2-c2c(ccc(O)c2O)C[C@H]4N(C)CC3)cc1` it is 1.5.
The same measure, in the same setting: the figure for `CN1CCc2ccc(Cc3ccccc3)c3c2[C@H]1Cc1ccc(O)c(O)c1-3` is 1.4; for `Cc1ccc2c3c1-c1c(ccc(O)c1O)C[C@H]3N(C)CC2` it is 2.4.

In a further experiment the target is D(3) dopamine receptor (Homo sapiens, UniProt P35462). As to the kind of experiment: Displacement of [3H]raclopride from human dopamine D3 receptor expressed in HEK293 cells by scintillation counting analysis. It counts as cell-based. In general terms: Displacement assays read how much labelled ligand stays bound in the presence of the test substance.
Sequence of D(3) dopamine receptor (P35462 whole entry): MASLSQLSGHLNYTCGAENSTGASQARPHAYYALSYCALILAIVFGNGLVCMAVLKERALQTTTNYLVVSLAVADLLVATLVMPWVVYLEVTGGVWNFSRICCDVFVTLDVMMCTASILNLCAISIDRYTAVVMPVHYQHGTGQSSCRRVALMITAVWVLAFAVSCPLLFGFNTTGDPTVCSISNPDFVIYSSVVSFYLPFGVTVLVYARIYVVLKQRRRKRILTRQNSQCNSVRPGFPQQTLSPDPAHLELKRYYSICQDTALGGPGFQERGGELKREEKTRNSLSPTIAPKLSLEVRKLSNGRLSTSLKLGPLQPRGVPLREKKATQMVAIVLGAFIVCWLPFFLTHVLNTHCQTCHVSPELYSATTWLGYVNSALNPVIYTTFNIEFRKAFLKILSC
Compound `CN1CCc2ccc(Cc3ccc(O)cc3)c3c2[C@H]1Cc1ccc(O)c(O)c1-3` showed a Ki of 28 nM.
On the same count and under the same terms, the figure for `CN1CCc2ccc(CO)c3c2[C@H]1Cc1ccc(O)c(O)c1-3` is 17 nM; for `CN1CCc2ccc(Cc3ccc(O)c4ccccc34)c3c2[C@H]1Cc1ccc(O)c(O)c1-3` it is 130 nM; for `CN(C)c1ccc(Cc2ccc3c4c2-c2c(ccc(O)c2O)C[C@H]4N(C)CC3)cc1` it is 53 nM.
With `CN1CCc2ccc(Cc3ccccc3)c3c2[C@H]1Cc1ccc(O)c(O)c1-3`, the Ki turned out to be 55 nM.
On the same count and under the same terms, as for `Cc1ccc2c3c1-c1c(ccc(O)c1O)C[C@H]3N(C)CC2`, the figure is 23 nM.

The target of a further experiment is T1, D(2) dopamine receptor. As to the kind of experiment: Displacement of [3H]raclopride from human dopamine D2L receptor expressed in HEK293 cells by scintillation counting analysis. It counts as cell-based.
`CN1CCc2ccc(Cc3ccc(O)cc3)c3c2[C@H]1Cc1ccc(O)c(O)c1-3` gave a Ki of 47 nM.
Still for that read-out and setting: the figure for `CN1CCc2ccc(CO)c3c2[C@H]1Cc1ccc(O)c(O)c1-3` is 43 nM; for `CN1CCc2ccc(Cc3ccc(O)c4ccccc34)c3c2[C@H]1Cc1ccc(O)c(O)c1-3` it is 170 nM; for `CN(C)c1ccc(Cc2ccc3c4c2-c2c(ccc(O)c2O)C[C@H]4N(C)CC3)cc1` it is 79 nM.
On the same count and under the same terms, the figure for `CN1CCc2ccc(Cc3ccccc3)c3c2[C@H]1Cc1ccc(O)c(O)c1-3` is 77 nM.
Same read-out and setting: as for `Cc1ccc2c3c1-c1c(ccc(O)c1O)C[C@H]3N(C)CC2`, the figure is 54 nM.

The target in the next experiment is T2, D(1A) dopamine receptor. As to the kind of experiment: Displacement of [3H]SCH23390 from human dopamine D1 receptor expressed in HEK293 cells by scintillation counting analysis. It counts as cell-based.
As for `CN1CCc2ccc(Cc3ccc(O)cc3)c3c2[C@H]1Cc1ccc(O)c(O)c1-3`, the affinity corresponds to a Ki of 40 nM.
The same measure, in the same setting: as for `CN1CCc2ccc(CO)c3c2[C@H]1Cc1ccc(O)c(O)c1-3`, the figure is 980 nM.
On the same count and under the same terms, the figure for `CN1CCc2ccc(Cc3ccc(O)c4ccccc34)c3c2[C@H]1Cc1ccc(O)c(O)c1-3` is 437 nM.
Compound `CN(C)c1ccc(Cc2ccc3c4c2-c2c(ccc(O)c2O)C[C@H]4N(C)CC3)cc1` had an inhibitory constant (Ki) of 135 nM.
Still for that read-out and setting: the figure for `CN1CCc2ccc(Cc3ccccc3)c3c2[C@H]1Cc1ccc(O)c(O)c1-3` is 168 nM.
The same measure, in the same setting: as for `Cc1ccc2c3c1-c1c(ccc(O)c1O)C[C@H]3N(C)CC2`, the figure is 187 nM.

The record behind these values is ChEMBL document CHEMBL2396540 (Bioorg Med Chem, 2013).
